Structures are written as SMILES.

Data on 18 compounds can be found in ChEMBL document CHEMBL1122658, “Amnesia-reversal activity of a series of N-[(disubstituted-amino)alkyl] -2-oxo-1-pyrrolidineacetamides, including pramiracetam” (1984).

The first experiment concerns Mus musculus. In words: Ability to reverse electroconvulsive shock (ECS) induced amnesia in mice, after administering intraperitoneally, at a dose of 80 mg/kg. Format: functional. As to conditions: route intraperitoneal. The essentials: (§1)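 Male CF-1 mice (20-25 g), five groups of 20, trained in one trial on step-through inhibitory avoidance (darkened chamber). ECS given 2 h after training. Test drug or vehicle placebo injected ip 2 h after ECS, 1 h before retention test. Entry into box within 60 s scored as amnesia. % reversal = (drug − base-line ECS+placebo)/(ceiling no-ECS+placebo − base-line) ×100.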
For `CC(CNC(=O)CN1CCCC1=O)N1CCCCC1` (stereo not drawn), the Amnesia reversal was found to be 0%.

In the case of `CCN(CC)CCNC(=O)CN1CCCC1=O`, the Amnesia reversal was 31%.

`CC(C(=O)NCCCN1C(C)CCCC1C)N1CCCC1=O` (stereo not drawn): the Amnesia reversal was determined as 23%.

In the case of `CC1CCC(=O)N1CC(=O)NCCCN1C(C)CCCC1C` (stereo not drawn), the Amnesia reversal came to 10%.

Regarding `CC(CNC(=O)CN1C(=O)CCC1C)N1CCCCC1` (stereo not drawn), the Amnesia reversal worked out at 45%.

For `CC(C)N(C)CCNC(=O)CN1CCCC1=O`, the Amnesia reversal was 0%.

With `CC1CCCC(C)N1CCNC(=O)CN1C(=O)CCC1(C)C` (stereo not drawn), the Amnesia reversal was 44%.

As to `C1CCc2nnnn2CC1.O=C(O)c1cccnc1`, the Amnesia reversal is listed as 9%.

As to `CC(C(=O)NCCN1C(C)CCCC1C)N1CCCC1=O` (stereo not drawn), the Amnesia reversal amounted to 61%.

In the case of `CC1CCC(=O)N1CC(=O)NCCN1C(C)CCCC1C` (stereo not drawn), the Amnesia reversal is 0%.

As to `CC1CCC(=O)N1CC(=O)NCCCN(C(C)C)C(C)C` (stereo not drawn), the Amnesia reversal is recorded as 30%.

In the case of `CCC1CCC(=O)N1CC(=O)NCCN1C(C)CCCC1C` (stereo not drawn), the Amnesia reversal is 27%.

On to `CC1CCCC(C)N1CCNC(=O)CN1CC(c2ccccc2)CC1=O` (stereo not drawn), for which the Amnesia reversal turned out to be 33%.

For `CC1CCC(=O)N1CC(=O)NCCN(C(C)C)C(C)C` (stereo not drawn), the Amnesia reversal worked out at 56%.

For `CC1CC(C)N(CCCNC(=O)CN2CCCC2=O)C(C)(C)C1` (stereo not drawn), the Amnesia reversal is 45%.

For `CC1CCCC(C)N1CCCNC(=O)CN1CC(c2ccccc2)CC1=O` (stereo not drawn), the Amnesia reversal worked out at 50%.

The subject of a further experiment is Mus musculus. In words: Ability to reverse electroconvulsive shock induced amnesia in mice, after administering intraperitoneally at a dose of 1.25 mg/kg. Format: functional. As to conditions: route intraperitoneal. The essentials: as §1
Regarding `NC(=O)CN1CC(c2ccccc2)CC1=O` (stereo not drawn), the Amnesia reversal is given as 0%.

As to `CC(C)N(CCCCNC(=O)CN1CCCC1=O)C(C)C`, the Amnesia reversal worked out at 8%.

Take `CC1CCC(=O)N1CC(=O)NCCN1C(C)CCCC1C` (stereo not drawn): the Amnesia reversal is 58%.

For the compound `CC1CCCC(C)N1CCNC(=O)CN1CC(c2ccccc2)CC1=O` (stereo not drawn), the Amnesia reversal was determined as 10%.

A further experiment has as its system Mus musculus. In words: Ability to reverse electroconvulsive shock (ECS) induced amnesia in mice, after administering intraperitoneally, at a dose of 80.0 mg/kg. Format: functional. As to conditions: route intraperitoneal. The essentials:
as §1
As for `NC(=O)CN1CC(c2ccccc2)CC1=O` (stereo not drawn), the Amnesia reversal is 0%.

For `CC(C)N(CCCCNC(=O)CN1CCCC1=O)C(C)C`, the Amnesia reversal came to 15%.

For the next experiment, the system named is Mus musculus. The experiment can be described thus: Ability to reverse electroconvulsive shock (ECS) induced amnesia in mice, after administering intraperitoneally, at a dose of 160 mg/kg. The experiment is classed as functional. The conditions noted are these: route intraperitoneal. The essentials:
as §1
For the compound `CC(C(=O)NCCCN1C(C)CCCC1C)N1CCCC1=O` (stereo not drawn), the Amnesia reversal was 30%.

Take `CC1CCCC(C)N1CCNC(=O)CN1C(=O)CCC1(C)C` (stereo not drawn): the Amnesia reversal is recorded as 80%.

Take `CC1CCC(=O)N1CC(=O)NCCCN(C(C)C)C(C)C` (stereo not drawn): the Amnesia reversal was determined as 20%.

The test system of a further experiment is Mus musculus. The experiment can be described thus: Ability to reverse electroconvulsive shock induced amnesia in mice, after administering intraperitoneally at a dose of 20 mg/kg. The experiment is classed as functional. The conditions noted are these: route intraperitoneal. The essentials:
as §1
As for `CC(CNC(=O)CN1CCCC1=O)N1CCCCC1` (stereo not drawn), the Amnesia reversal was 0%.

For `CCN(CC)CCNC(=O)CN1CCCC1=O`, the Amnesia reversal was 46%.

In the case of `CC1CCC(=O)N1CC(=O)NCCCN1C(C)CCCC1C` (stereo not drawn), the Amnesia reversal came to 30%.

As to `CC(CNC(=O)CN1C(=O)CCC1C)N1CCCCC1` (stereo not drawn), the Amnesia reversal amounted to 36%.

Consider `CC(C)N(C)CCNC(=O)CN1CCCC1=O`, for which the Amnesia reversal was found to be 0%.

Consider `CC1CCCC(C)N1CCNC(=O)CN1C(=O)CCC1(C)C` (stereo not drawn), for which the Amnesia reversal is on record as 22%.

Consider `C1CCc2nnnn2CC1.O=C(O)c1cccnc1`, for which the Amnesia reversal is 0%.

Turning to `CC(C(=O)NCCN1C(C)CCCC1C)N1CCCC1=O` (stereo not drawn), the Amnesia reversal was 42%.

For the compound `CC1CCC(=O)N1CC(=O)NCCN1C(C)CCCC1C` (stereo not drawn), the Amnesia reversal was found to be 36%.

Consider `CC1CCC(=O)N1CC(=O)NCCCN(C(C)C)C(C)C` (stereo not drawn), for which the Amnesia reversal worked out at 0%.

In the case of `CCC1CCC(=O)N1CC(=O)NCCN1C(C)CCCC1C` (stereo not drawn), the Amnesia reversal is on record as 40%.

In the case of `CC1CCCC(C)N1CCNC(=O)CN1CC(c2ccccc2)CC1=O` (stereo not drawn), the Amnesia reversal is 44%.

Take `CC1CCC(=O)N1CC(=O)NCCN(C(C)C)C(C)C` (stereo not drawn): the Amnesia reversal was 0%.

As for `CC1CC(C)N(CCCNC(=O)CN2CCCC2=O)C(C)(C)C1` (stereo not drawn), the Amnesia reversal is given as 18%.

In the case of `CC1CCCC(C)N1CCCNC(=O)CN1CC(c2ccccc2)CC1=O` (stereo not drawn), the Amnesia reversal is 0%.

Another experiment has as its system Mus musculus. In words: Ability to reverse electroconvulsive shock induced amnesia in mice, after administering intraperitoneally at a dose of 20.0 mg/kg. The experiment is classed as functional. As to conditions: route intraperitoneal. The essentials: as §1
Consider `NC(=O)CN1CC(c2ccccc2)CC1=O` (stereo not drawn), for which the Amnesia reversal was 0%.

As to `CC(C(=O)NCCCN1C(C)CCCC1C)N1CCCC1=O` (stereo not drawn), the Amnesia reversal came out at 50%.

In the case of `CC(C)N(CCCCNC(=O)CN1CCCC1=O)C(C)C`, the Amnesia reversal amounted to 31%.

The test system of the next experiment is Mus musculus. The experiment can be described thus: Ability to reverse electroconvulsive shock (ECS) induced amnesia in mice, after administering intraperitoneally, at a dose of 5 mg/kg. The experiment is classed as functional. As to conditions: route intraperitoneal. Put shortly:
as §1
Regarding `CC(CNC(=O)CN1CCCC1=O)N1CCCCC1` (stereo not drawn), the Amnesia reversal is 0%.

For `CCN(CC)CCNC(=O)CN1CCCC1=O`, the Amnesia reversal worked out at 15%.

As to `CC1CCC(=O)N1CC(=O)NCCCN1C(C)CCCC1C` (stereo not drawn), the Amnesia reversal came out at 0%.

For the compound `CC(CNC(=O)CN1C(=O)CCC1C)N1CCCCC1` (stereo not drawn), the Amnesia reversal came to 18%.

As to `CC(C)N(C)CCNC(=O)CN1CCCC1=O`, the Amnesia reversal was determined as 21%.

On to `CC(C(=O)NCCN1C(C)CCCC1C)N1CCCC1=O` (stereo not drawn), for which the Amnesia reversal came to 17%.

As to `CC1CCC(=O)N1CC(=O)NCCN1C(C)CCCC1C` (stereo not drawn), the Amnesia reversal came to 55%.

Regarding `CC1CCC(=O)N1CC(=O)NCCCN(C(C)C)C(C)C` (stereo not drawn), the Amnesia reversal is on record as 40%.

As to `CCC1CCC(=O)N1CC(=O)NCCN1C(C)CCCC1C` (stereo not drawn), the Amnesia reversal is 27%.

As for `CC1CCCC(C)N1CCNC(=O)CN1CC(c2ccccc2)CC1=O` (stereo not drawn), the Amnesia reversal came to 67%.

Regarding `CC1CCC(=O)N1CC(=O)NCCN(C(C)C)C(C)C` (stereo not drawn), the Amnesia reversal was 0%.

Turning to `CC1CC(C)N(CCCNC(=O)CN2CCCC2=O)C(C)(C)C1` (stereo not drawn), the Amnesia reversal came to 9%.

With `CC1CCCC(C)N1CCCNC(=O)CN1CC(c2ccccc2)CC1=O` (stereo not drawn), the Amnesia reversal is given as 0%.

The subject of another experiment is Mus musculus. In words: Ability to reverse electroconvulsive shock (ECS) induced amnesia in mice, after administering intraperitoneally, at a dose of 0.63 mg/kg. The experiment is classed as functional. The conditions noted are these: route intraperitoneal. Put shortly:
as §1
For `NC(=O)CN1CC(c2ccccc2)CC1=O` (stereo not drawn), the Amnesia reversal worked out at 0%.

On to `CC(C)N(CCCCNC(=O)CN1CCCC1=O)C(C)C`, for which the Amnesia reversal worked out at 0%.

Turning to `CC1CCC(=O)N1CC(=O)NCCN1C(C)CCCC1C` (stereo not drawn), the Amnesia reversal was determined as 33%.

As for `CC1CCCC(C)N1CCNC(=O)CN1CC(c2ccccc2)CC1=O` (stereo not drawn), the Amnesia reversal stood at 0%.

The subject of another experiment is Mus musculus. The experiment can be described thus: Ability to reverse electroconvulsive shock induced amnesia in mice, after administering intraperitoneally at a dose of 2.5 mg/kg. Format: functional. As to conditions: route intraperitoneal. The essentials:
as §1
In the case of `NC(=O)CN1CC(c2ccccc2)CC1=O` (stereo not drawn), the Amnesia reversal was found to be 0%.

For `CC(C)N(CCCCNC(=O)CN1CCCC1=O)C(C)C`, the Amnesia reversal is listed as 8%.

On to `CC1CCC(=O)N1CC(=O)NCCN1C(C)CCCC1C` (stereo not drawn), for which the Amnesia reversal amounted to 67%.

Take `CC1CCCC(C)N1CCNC(=O)CN1CC(c2ccccc2)CC1=O` (stereo not drawn): the Amnesia reversal turned out to be 40%.

Another experiment deals with Mus musculus. In words: Ability to reverse electroconvulsive shock induced amnesia in mice, after administering intraperitoneally at a dose of 5 mg/kg. The conditions noted are these: route intraperitoneal. The experiment is classed as functional. Put shortly:
as §1
On to `NC(=O)CN1CC(c2ccccc2)CC1=O` (stereo not drawn), for which the Amnesia reversal came to 15%.

Turning to `CC(C(=O)NCCCN1C(C)CCCC1C)N1CCCC1=O` (stereo not drawn), the Amnesia reversal came out at 8%.

For `CC(C)N(CCCCNC(=O)CN1CCCC1=O)C(C)C`, the Amnesia reversal stood at 31%.

With `C1CCc2nnnn2CC1.O=C(O)c1cccnc1`, the Amnesia reversal is reported as 0%.
